From publication PMC4893941 (Journal of medicinal chemistry, 2016)

Experiments:
[1] = Octanol–water partition coefficients; type: physicochemical; conditions: 1-octanol/water partition, UV–vis absorbance
Summary of the method: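 Octanol and water were mutually presaturated. A 64 μM stock of test compound in water-saturated octanol was vortexed 10 min with water. After phase separation, the octanol layer was diluted and its UV–vis absorbance read. log P was calculated from octanol absorbance before versus after partitioning and the water/octanol phase volumes.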

[2] = tested on: human glioma T98G cells; assay: Time-dependent cellular uptake; type: cell-based; conditions: 10 μM; for cellular uptake after 24 h, fold higher than 7: relative to BODIPY 7
Summary of the method: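 T98G glioma cells were seeded at 15 000/well in EMEM with 10% FBS and grown 24 h. They were then exposed to 10 μM test compound for 0, 1, 2, 4, 8 or 24 h, PBS-washed and lysed in 0.25% Triton X-100/PBS. Fluorescence at 485/590 nm was read against compound standard curves (0.3125–10 μM). Cell number came from a CyQuant cell standard curve, and uptake was expressed as nM per cell.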

[3] = tested on: human hCMEC/D3 brain endothelial cell monolayers; assay: BBB permeability across hCMEC/D3 cell monolayers; type: in vitro ADME; conditions: hCMEC/D3 monolayer; for Pe (permeability coefficient): 50 μM in transport buffer, 0–45 min
Summary of the method: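 hCMEC/D3 cells were grown 48 h on 0.4 μm PET Transwell inserts in EBM-2 with 5% FBS, hydrocortisone, ascorbate, lipid concentrate, HEPES and bFGF. Monolayers were checked by microscopy. Test compound or lucifer yellow (50 μM) in HBSS/HEPES/pyruvate transport buffer was added to the upper chamber at 37 °C. Inserts were moved to fresh buffer at 10 and 25 min, and the lower chamber was sampled at 10, 25 and 45 min. Fluorescence was read at 485/590 nm (compound) or 425/538 nm (LY) against standard curves. Pe came from clearance-slope fits, cell inserts minus cell-free inserts, in triplicate.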

Substance	log P [1]	cellular uptake at 24 h [2]	cellular uptake after 24 h, fold higher than 7 [2]	Pe (permeability coefficient) [3]	Pe relative to LY ([3]; relative to lucifer yellow)
8-(1,2-Carboranyl-1-thio)-1,3-dimethyl-BODIPY [2b]	1.69	0.36 ± 0.03 nM/cell	106 fold	6.0 ± 1.0 × 10^−5 cm/s	
8-(1,2-Carboranyl-1-thio)-2-ethyl-1,3,6,7-tetramethyl-BODIPY [5b]	1.95	1.5 ± 0.05 nM/cell	about 436 fold	2.6 ± 0.9 × 10^−5 cm/s	
8-(1,2-Carboranyl-1-thio)-3-chloro-2-ethyl-1,3,6,7-tetramethyl-BODIPY [6b]	1.93	0.46 ± 0.06 nM/cell	135 fold	5.4 ± 0.6 × 10^−5 cm/s	
8-(1,2-Carboranyl-1-thio)-BODIPY [1b]	1.50	0.23 ± 0.05 nM/cell	67 fold	16.4 ± 3.3 × 10^−5 cm/s	7 fold
8-[4-(2-Methyl-1,2-carboranyl)methylphenyl]-BODIPY [compound 4]	2.11	0.41 ± 0.03 nM/cell	118 fold		
lucifer yellow [LY, reference compound]				2.2 ± 0.8 × 10^−5 cm/s	
